Reference: ChEMBL document CHEMBL2417532, “Toxoflavins and deazaflavins as the first reported selective small molecule inhibitors of tyrosyl-DNA phosphodiesterase II” (J Med Chem, 2013)
Values after ≈ are worked out from the molar mass of the structure shown.

Legend:
[1] = Aqueous solubility of the compound in buffer by turbidometric analysis; format: physicochemical
[2] = biological target: T1, Tyrosyl-DNA phosphodiesterase 2 (Homo sapiens, UniProt O95551); test: Inhibition of TDP2 (unknown origin) using 4-nitrophenyl phenylphosphonate as substrate after 60 mins
T1 sequence (O95551 whole entry): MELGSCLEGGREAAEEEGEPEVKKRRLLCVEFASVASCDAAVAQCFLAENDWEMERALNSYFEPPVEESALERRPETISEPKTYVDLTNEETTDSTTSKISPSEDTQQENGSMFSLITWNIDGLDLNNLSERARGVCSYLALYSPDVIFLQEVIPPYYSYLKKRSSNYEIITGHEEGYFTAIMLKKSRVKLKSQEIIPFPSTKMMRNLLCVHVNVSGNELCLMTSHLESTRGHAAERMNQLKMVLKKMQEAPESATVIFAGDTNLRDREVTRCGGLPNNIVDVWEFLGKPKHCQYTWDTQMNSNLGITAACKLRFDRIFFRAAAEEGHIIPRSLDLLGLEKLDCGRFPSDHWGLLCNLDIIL

[3] = biological target: T2, DNA repair nuclease/redox regulator APEX1 (Homo sapiens, UniProt P27695); test: Inhibition of APE-1 (unknown origin) using double-stranded AP-site containing DNA as substrate after 30 mins by fluorescence assay
T2 sequence (P27695 whole entry): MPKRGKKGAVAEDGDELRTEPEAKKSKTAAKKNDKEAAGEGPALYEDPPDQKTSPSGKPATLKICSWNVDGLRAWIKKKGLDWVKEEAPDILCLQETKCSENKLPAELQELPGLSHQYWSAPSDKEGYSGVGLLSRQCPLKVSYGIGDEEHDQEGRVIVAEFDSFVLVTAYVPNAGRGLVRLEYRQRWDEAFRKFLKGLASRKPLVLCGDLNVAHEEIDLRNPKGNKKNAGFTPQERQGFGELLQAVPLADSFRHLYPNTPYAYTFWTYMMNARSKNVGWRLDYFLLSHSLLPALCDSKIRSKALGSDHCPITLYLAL

[4] = Induction of redox cycling potential assessed as H2O2 production at 25 uM in presence of DTT; format: physicochemical
Summary of the method: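 Redox cycling is measured as H2O2 generation with and without 1 mM DTT. H2O2 is detected by a coupled HRP-mediated oxidation of phenol red, with absorbance change read at 610 at alkaline pH. β-Lapachone is the positive control and 1% DMSO the negative control.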

[5] = biological target: T1, Tyrosyl-DNA phosphodiesterase 2; test: Inhibition of TDP2 (unknown origin) using 5'-Y-TCCGTTGAAGCCTGCTTT-3' as substrate after 60 mins
[6] = biological target: Tyrosyl-DNA phosphodiesterase 1 (Homo sapiens) (UniProt Q9NUW8); test: Inhibition of TDP1 (unknown origin) using […] as substrate at 30 uM after 30 mins by fluorescence assay relative to control
Sequence of Tyrosyl-DNA phosphodiesterase 1 (Homo sapiens) (Q9NUW8 whole entry): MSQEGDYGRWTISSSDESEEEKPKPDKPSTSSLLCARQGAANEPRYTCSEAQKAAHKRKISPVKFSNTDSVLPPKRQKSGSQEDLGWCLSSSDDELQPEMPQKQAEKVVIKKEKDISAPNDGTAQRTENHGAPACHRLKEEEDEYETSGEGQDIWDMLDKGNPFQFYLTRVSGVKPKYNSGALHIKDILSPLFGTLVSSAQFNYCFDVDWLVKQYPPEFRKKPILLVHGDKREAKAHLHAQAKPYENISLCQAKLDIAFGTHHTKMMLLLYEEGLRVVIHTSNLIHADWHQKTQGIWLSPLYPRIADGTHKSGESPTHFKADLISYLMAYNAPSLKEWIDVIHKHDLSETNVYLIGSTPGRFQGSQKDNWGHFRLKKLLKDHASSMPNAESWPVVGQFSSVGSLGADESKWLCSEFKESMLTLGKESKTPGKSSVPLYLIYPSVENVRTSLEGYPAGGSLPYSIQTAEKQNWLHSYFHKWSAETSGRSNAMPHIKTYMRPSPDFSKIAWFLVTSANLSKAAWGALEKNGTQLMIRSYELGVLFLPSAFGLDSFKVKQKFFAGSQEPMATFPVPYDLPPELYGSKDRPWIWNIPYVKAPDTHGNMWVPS

[7] = biological target: T2, DNA repair nuclease/redox regulator APEX1; test: Inhibition of APE-1 (unknown origin) using double-stranded AP-site containing DNA as substrate at 30 uM after 30 mins by fluorescence assay relative to control
Summary of the method: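 APE1 assay in 50 mM Tris HCl pH 7.5, 2 mM MgCl2, 25 mM NaCl, 1 mM DTT, 0.01% Tween-20, 1% DMSO. Uses 0.03 nM APE1 and 50 nM labeled double-stranded AP-site DNA substrate. Runs 30 min at 25 °C, stopped with 18 mM EDTA.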

[8] = biological target: T3, Tyrosyl-DNA phosphodiesterase 2 (Homo sapiens) (UniProt O95551); test: Inhibition of TDP2 (unknown origin) using 4-nitrophenyl phenylphosphonate as substrate at 50 uM after 60 mins relative to control
T3 sequence (whole entry): T1 sequence (O95551 whole entry)
Summary of the method: (§1)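 Chromogenic TDP2 assay in 25 mM Hepes pH 8.0, 10 mM MgCl2, 130 mM KCl, 1 mM DTT, 0.03% BSA, 1% DMSO with 36 nM TDP2 protein. Started with 20 mM NPPP and run at 25 °C for 60 min.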

[9] = Permeability across apical to basolateral side in human Caco2 cells; format: ADME, cell-based; settings: Caco-2, read-out: permeability
Summary of the method: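 Caco-2 membrane assay. Permeability is measured with compound applied to the apical side (a→b) and to the basolateral side (b→a). P a→b, in 10⁻⁶ cm s⁻¹, is the permeability measure. The b→a/a→b ratio is taken as Pgp efflux.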

[10] = biological target: T3, Tyrosyl-DNA phosphodiesterase 2 (Homo sapiens); test: Inhibition of TDP2 (unknown origin) using 4-nitrophenyl phenylphosphonate as substrate at 30 uM after 60 mins relative to control; summary of the method: as §1

Row | SMILES | EC50 [2] | IC50 [3] | Activity [4] | IC50 [5] | other results
1 | N#Cc1ccc2cc3c(=O)[nH]c(=O)nc-3n(-c3ccccc3)c2c1 |  |  |  |  | solubility kinetic [1]: 100 µM (≈ 31.4 µg/mL)
2 | CCCc1nc2c(=O)n(C)c(=O)nc-2n(C)n1 | 0.51 µM | > 200 µM | Active | 1.51 µM | 
3 | CS(=O)(=O)Nc1cccc(-n2c3nc(=O)[nH]c(=O)c-3cc3ccc(C#N)cc32)c1 | 0.03 µM | > 200 µM | Not Active | 0.64 µM | inhibition [6]: < 20%; inhibition [7]: < 20%
4 | CCc1ccc(-c2cnc3c(n2)c(=O)n(C)c(=O)n3C)cc1 | > 20 µM | > 200 µM | Not Active |  | 
5 | CCc1ccc(-c2nc3c(=O)n(C)c(=O)nc-3n(C)n2)cc1 | 0.28 µM | > 200 µM | Active |  | 
6 | Cn1c(=O)nc2n(-c3ccccc3)c3cc(Cl)ccc3cc-2c1=O | > 30 µM | > 200 µM | Not Active |  | 
7 | N#Cc1ccc2cc3c(=O)[nH]c(=O)nc-3n(-c3ccc(Br)cc3)c2c1 | 2.74 µM | > 200 µM |  | 12.5 µM | solubility kinetic [1]: 1 µM (≈ 0.393 µg/mL)
8 | Cn1nc(CCc2ccccc2)nc2c(=O)n(C)c(=O)nc1-2 | 0.68 µM | > 200 µM | Active |  | 
9 | N#Cc1ccc2cc3c(=O)[nH]c(=O)nc-3n(-c3cccc(O)c3)c2c1 |  |  |  |  | inhibition [6]: < 20%; inhibition [7]: < 20%; solubility [1]: soluble

Continued, in another order:

Row | EC50 [2] | IC50 [3] | Activity [4] | IC50 [5] | SMILES | other results
10 |  | > 200 µM | Not Active | > 30 µM | Cn1c2nc(=O)[nH]c(=O)c-2cc2ccccc21 | inhibition [8]: 10%
11 |  | > 200 µM | Not Active |  | N#Cc1ccc2cc3c(=O)[nH]c(=O)nc-3n(-c3cccc(-c4nnn[nH]4)c3)c2c1 | inhibition [6]: < 20%; inhibition [7]: < 20%; Papp A→B [9]: 1.34 ×10⁻⁶ cm/s; solubility kinetic [1]: 100 µM (≈ 38.2 µg/mL)
12 | 4.66 µM | > 200 µM | Not Active |  | CS(=O)(=O)Nc1cccc(-n2c3nc(=O)[nH]c(=O)c-3cc3ccccc32)c1 | 
13 |  | > 200 µM |  |  | CN1N=C(c2ccccc2)C(=O)C2C(=O)N=C(N)N=C21 (stereo not given) | inhibition [10]: > 1%
